Measurements published in ChEMBL document CHEMBL5724801, “EUbOPEN Chemogenomics Library - Multiplex” (2024).
Values joined by “and” are separate entries in the source; they are usually repeats but may differ in a detail not shown here. Equal values may be shown once.

System: Fibroblast
Assay: Multiplex assay against human fibroblast
Type: toxicity, cell-based
In short: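 With compound added, live cells were imaged on a CQ1 microscope at 37°C and 5% CO2; staining with Hoechst33342, BioTracker Green Microtubule Cytoskeleton Dye, MitoTracker Red and Annexin V Alexa Fluor 680 had been done at seeding. The CellPathfinder machine-learning gating scheme split cells into Hoechst high-intensity objects or normal cells, normal cells into healthy, pyknosed or fragmented nuclei, and pyknosed cells into mitotic or apoptotic. The tubulin, mitochondrial-mass and membrane-permeability phenotypes are per cents of healthy-nucleus cells.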

[1] = 12 h, 1 µM, compound concentration 1 uM
[2] = 12 h, 10 µM, compound concentration 10 uM
[3] = 24 h, 1 µM, compound concentration 1 uM
[4] = 24 h, 10 µM, compound concentration 10 uM
[5] = 48 h, 1 µM, compound concentration 1 uM
[6] = 48 h, 10 µM, compound concentration 10 uM

With `CC(C)(C)c1ccc(S(=O)(=O)Nc2ccc(Cl)cc2C(=O)c2cc[n+]([O-])cc2)cc1` [VERCIRNON] the “Population Apoptotic (%)” value [1] was 63% and 50%, the “Population Fragmented Nuclei (%)” value [1] was 19% and 27% and the “Population Healthy Nuclei (%)” value [1] was 65% and 46%. For the same compound, the “Population Hoechst High Intensity Objects (%)” value [1] was 2% and 7%, the “Population Membrane Permeable-Phenotype (%)” value [1] was 1% and 6% and the “Population Mitochondria Different-Phenotype (%)” value [1] was 3% and 1%. The “Population Mitotic Cells (%)” value [1] was 36% and 50%, the “Population Normal (%)” value [1] was 97% and 92% and the “Population Pyknosed Nuclei (%)” value [1] was 15% and 25%. For the same compound, the “Population Tubulin-Different-Phenotype (%)” value [1] was 20% and 41%, the “Total Cell Count” value [1] was 148 and 152 and the “Population Apoptotic (%)” value [2] was 59% and 48%. For the same compound, the “Population Fragmented Nuclei (%)” value [2] was 14% and 30%, the “Population Healthy Nuclei (%)” value [2] was 64% and 44% and the “Population Hoechst High Intensity Objects (%)” value [2] was 3% and 5%. For the same compound, the “Population Membrane Permeable-Phenotype (%)” value [2] was 3% and 8%, the “Population Mitochondria Different-Phenotype (%)” value [2] was 1% and 10% and the “Population Mitotic Cells (%)” value [2] was 40% and 51%. The “Population Normal (%)” value [2] was 96% and 94%, the “Population Pyknosed Nuclei (%)” value [2] was 21% and 25% and the “Population Tubulin-Different-Phenotype (%)” value [2] was 46% and 66%. The “Total Cell Count” value [2] was 107 and 114, the “Population Apoptotic (%)” value [3] was 55% and 54% and the “Population Fragmented Nuclei (%)” value [3] was 23% and 25%. For the same compound, the “Population Healthy Nuclei (%)” value [3] was 62% and 57%, the “Population Hoechst High Intensity Objects (%)” value [3] was 0% and 7% and the “Population Membrane Permeable-Phenotype (%)” value [3] was 4% and 7%. The “Population Mitochondria Different-Phenotype (%)” value [3] was 1%, the “Population Mitotic Cells (%)” value [3] was 45% and the “Population Normal (%)” value [3] was 99% and 92%. For the same compound, the “Population Pyknosed Nuclei (%)” value [3] was 14% and 16%, the “Population Tubulin-Different-Phenotype (%)” value [3] was 27% and 40% and the “Total Cell Count” value [3] was 141 and 142. The “Population Apoptotic (%)” value [4] was 66% and 41%, the “Population Fragmented Nuclei (%)” value [4] was 16% and 32% and the “Population Healthy Nuclei (%)” value [4] was 66% and 42%. The “Population Hoechst High Intensity Objects (%)” value [4] was 1% and 0%, the “Population Mitochondria Different-Phenotype (%)” value [4] was 2% and 9% and the “Population Mitotic Cells (%)” value [4] was 33% and 58%. For the same compound, the “Population Normal (%)” value [4] was 98% and 99%, the “Population Pyknosed Nuclei (%)” value [4] was 16% and 24% and the “Population Tubulin-Different-Phenotype (%)” value [4] was 40% and 82%. The “Total Cell Count” value [4] was 114 and 120, the “Population Apoptotic (%)” value [5] was 61% and 62% and the “Population Fragmented Nuclei (%)” value [5] was 29% and 32%. For the same compound, the “Population Healthy Nuclei (%)” value [5] was 58% and 55%, the “Population Hoechst High Intensity Objects (%)” value [5] was 1% and 6% and the “Population Membrane Permeable-Phenotype (%)” value [5] was 1% and 6%. The “Population Mitochondria Different-Phenotype (%)” value [5] was 1% and 9%, the “Population Mitotic Cells (%)” value [5] was 38% and 37% and the “Population Normal (%)” value [5] was 98% and 93%. The “Population Pyknosed Nuclei (%)” value [5] was 12% and 11%, the “Population Tubulin-Different-Phenotype (%)” value [5] was 25% and 37% and the “Total Cell Count” value [5] was 151 and 145. For the same compound, the “Population Apoptotic (%)” value [6] was 62% and 46%, the “Population Fragmented Nuclei (%)” value [6] was 22% and 42% and the “Population Healthy Nuclei (%)” value [6] was 64% and 46%. For the same compound, the “Population Hoechst High Intensity Objects (%)” value [6] was 2% and 4%, the “Population Mitochondria Different-Phenotype (%)” value [6] was 0% and 12% and the “Population Mitotic Cells (%)” value [6] was 37% and 53%. The “Population Normal (%)” value [6] was 97% and 95%, the “Population Pyknosed Nuclei (%)” value [6] was 13% and 11% and the “Population Tubulin-Different-Phenotype (%)” value [6] was 38% and 72%. For the same compound, the “Total Cell Count” value [6] was 120 and 122.
With `O=C(NCCNCC(O)COc1ccc(O)cc1)N1CCOCC1.O=C(NCCNCC(O)COc1ccc(O)cc1)N1CCOCC1.O=C(O)/C=C/C(=O)O` (configuration not stated) [XAMOTEROL FUMARATE] the “Population Apoptotic (%)” value [1] was 63% and 43%, the “Population Fragmented Nuclei (%)” value [1] was 15% and 23% and the “Population Healthy Nuclei (%)” value [1] was 67% and 53%. The “Population Hoechst High Intensity Objects (%)” value [1] was 2% and 4%, the “Population Mitochondria Different-Phenotype (%)” value [1] was 4% and 7% and the “Population Mitotic Cells (%)” value [1] was 36% and 56%. The “Population Normal (%)” value [1] was 97% and 95%, the “Population Pyknosed Nuclei (%)” value [1] was 17% and 23% and the “Population Tubulin-Different-Phenotype (%)” value [1] was 24% and 55%. For the same compound, the “Total Cell Count” value [1] was 114 and 167, the “Population Apoptotic (%)” value [2] was 30% and 17% and the “Population Fragmented Nuclei (%)” value [2] was 21% and 30%. For the same compound, the “Population Healthy Nuclei (%)” value [2] was 64% and 49%, the “Population Hoechst High Intensity Objects (%)” value [2] was 4% and 5% and the “Population Membrane Permeable-Phenotype (%)” value [2] was 2% and 4%. The “Population Mitochondria Different-Phenotype (%)” value [2] was 5% and 11%, the “Population Mitotic Cells (%)” value [2] was 70% and 82% and the “Population Normal (%)” value [2] was 95% and 94%. The “Population Pyknosed Nuclei (%)” value [2] was 14% and 20%, the “Population Tubulin-Different-Phenotype (%)” value [2] was 32% and 43% and the “Total Cell Count” value [2] was 143 and 154. For the same compound, the “Population Apoptotic (%)” value [3] was 68% and 50%, the “Population Fragmented Nuclei (%)” value [3] was 20% and 28% and the “Population Healthy Nuclei (%)” value [3] was 63% and 52%. The “Population Hoechst High Intensity Objects (%)” value [3] was 1% and 2%, the “Population Mitochondria Different-Phenotype (%)” value [3] was 2% and 6% and the “Population Mitotic Cells (%)” value [3] was 31% and 50%. The “Population Normal (%)” value [3] was 98% and 97%, the “Population Pyknosed Nuclei (%)” value [3] was 15% and 19% and the “Population Tubulin-Different-Phenotype (%)” value [3] was 25% and 63%. For the same compound, the “Total Cell Count” value [3] was 121 and 149, the “Population Apoptotic (%)” value [4] was 62% and 42% and the “Population Fragmented Nuclei (%)” value [4] was 20% and 34%. For the same compound, the “Population Healthy Nuclei (%)” value [4] was 67% and 54%, the “Population Hoechst High Intensity Objects (%)” value [4] was 1% and the “Population Membrane Permeable-Phenotype (%)” value [4] was 0% and 5%. For the same compound, the “Population Mitochondria Different-Phenotype (%)” value [4] was 0% and 8%, the “Population Mitotic Cells (%)” value [4] was 37% and 57% and the “Population Normal (%)” value [4] was 98%. For the same compound, the “Population Pyknosed Nuclei (%)” value [4] was 12% and 11%, the “Population Tubulin-Different-Phenotype (%)” value [4] was 31% and 41% and the “Total Cell Count” value [4] was 135 and 172. The “Population Apoptotic (%)” value [5] was 65% and 40%, the “Population Fragmented Nuclei (%)” value [5] was 27% and 42% and the “Population Healthy Nuclei (%)” value [5] was 57% and 46%. The “Population Hoechst High Intensity Objects (%)” value [5] was 1% and 2%, the “Population Membrane Permeable-Phenotype (%)” value [5] was 1% and 7% and the “Population Mitochondria Different-Phenotype (%)” value [5] was 2% and 4%. The “Population Mitotic Cells (%)” value [5] was 35% and 60%, the “Population Normal (%)” value [5] was 98% and 97% and the “Population Pyknosed Nuclei (%)” value [5] was 15% and 10%. For the same compound, the “Total Cell Count” value [5] was 131 and 140, the “Population Apoptotic (%)” value [6] was 56% and 52% and the “Population Fragmented Nuclei (%)” value [6] was 25% and 33%. The “Population Healthy Nuclei (%)” value [6] was 62% and 54%, the “Population Hoechst High Intensity Objects (%)” value [6] was 4% and 3% and the “Population Membrane Permeable-Phenotype (%)” value [6] was 1% and 6%. The “Population Mitochondria Different-Phenotype (%)” value [6] was 3% and 4%, the “Population Mitotic Cells (%)” value [6] was 43% and 47% and the “Population Normal (%)” value [6] was 95% and 96%. For the same compound, the “Population Pyknosed Nuclei (%)” value [6] was 11%, the “Population Tubulin-Different-Phenotype (%)” value [6] was 33% and 48% and the “Total Cell Count” value [6] was 144 and 157.
